Converted amounts (≈) assume the structure as drawn. The source made the active and inactive calls. The calls are words filed in the database; no cut-off is given here.
Experiments:
[1] = tested on: Micrococcus flavus; experiment: Antimicrobial activity against Micrococcus flavus at 10 ug/disk after 24 hrs by disk diffusion assay; assay type: functional
Method in brief: (§1)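 Disc diffusion on 4 mm filter discs. Bacteria are grown overnight in LB at 28 C, then adjusted in saline to 1.0 × 10^5 cfu/ml. The suspension is mixed into top agar over peptone agar plates. Plates are incubated 24 h at 28 C, and growth-inhibition zone diameter is measured. Streptomycin and ampicillin controls are applied from a 1 mg/ml stock. Tests are done in duplicate.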

[2] = tested on: Escherichia coli; experiment: Antimicrobial activity against Escherichia coli at 1 umol/spot after 18 hrs by TLC-bioautographic method; assay type: functional
Method in brief: (§2)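 TLC bioautography. Samples are spotted on silica gel TLC plates, then sprayed with bacteria (1.0 × 10^5 cfu/ml) in tryptic soy broth. Plates are incubated 18 h at 37 C and sprayed with 3% aqueous p-iodonitrotetrazolium violet. After a further 3 h, growth is stopped with 70% EtOH. White zones on a pink background are scored as inhibition-zone diameter with standard errors.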

[3] = tested on: Bacillus cereus; experiment: Antimicrobial activity against Bacillus cereus after 24 hrs by microdilution technique; assay type: functional
Method in brief: (§3)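 Broth microdilution in LB medium. Inoculum is 1.0 × 10^4 cfu per well, from a saline-adjusted suspension of 1.0 × 10^5 cfu/ml. Compounds are dissolved in DMSO. Incubated 24 h at 28 C. MIC is the lowest concentration with no visible growth under a binocular microscope. MBC is read by subculture into fresh broth for 72 h, with no growth taken as 99.5% kill. OD is read at 655 nm.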

[4] = tested on: Listeria monocytogenes; experiment: Antimicrobial activity against Listeria monocytogenes after 24 hrs by microdilution technique; assay type: functional; method in brief: as §3
[5] = tested on: Listeria monocytogenes; experiment: Antimicrobial activity against Listeria monocytogenes at 1 umol/spot after 18 hrs by TLC-bioautographic method; assay type: functional; method in brief: as §2
[6] = tested on: Listeria monocytogenes; experiment: Antimicrobial activity against Listeria monocytogenes at 1 umol/disk after 24 hrs by disk diffusion assay; assay type: functional; method in brief: as §1
[7] = tested on: Salmonella typhimurium; experiment: Antimicrobial activity against Salmonella Typhimurium after 24 hrs by microdilution technique; assay type: functional, Salmonella enterica subsp. enterica serovar Typhimurium; details: Salmonella enterica; method in brief: as §3
[8] = tested on: Pseudomonas aeruginosa; experiment: Antimicrobial activity against Pseudomonas aeruginosa at 1 umol/disk after 24 hrs by disk diffusion assay; assay type: functional; method in brief: as §1
[9] = tested on: Salmonella typhimurium; experiment: Antimicrobial activity against Salmonella Typhimurium at 1 umol/spot after 18 hrs by TLC-bioautographic method; assay type: functional; method in brief: as §2
[10] = tested on: Enterobacter cloacae; experiment: Antimicrobial activity against Enterobacter cloacae at 1 umol/disk after 24 hrs by disk diffusion assay; assay type: functional; method in brief: as §1
[11] = tested on: Micrococcus flavus; experiment: Antimicrobial activity against Micrococcus flavus at 1 umol/spot after 18 hrs by TLC-bioautographic method; assay type: functional; method in brief: as §2
[12] = tested on: Escherichia coli; experiment: Antimicrobial activity against Escherichia coli at 10 ug/disk after 24 hrs by disk diffusion assay; assay type: functional; method in brief: as §1
[13] = tested on: Enterobacter cloacae; experiment: Antimicrobial activity against Enterobacter cloacae after 24 hrs by microdilution technique; assay type: functional; method in brief: as §3
[14] = tested on: Staphylococcus aureus; experiment: Antimicrobial activity against Staphylococcus aureus at 1 umol/spot after 18 hrs by TLC-bioautographic method; assay type: functional; method in brief: as §2
[15] = tested on: Listeria monocytogenes; experiment: Antimicrobial activity against Listeria monocytogenes at 10 ug/disk after 24 hrs by disk diffusion assay; assay type: functional; method in brief: as §1
[16] = tested on: Pseudomonas aeruginosa; experiment: Antimicrobial activity against Pseudomonas aeruginosa at 1 umol/spot after 18 hrs by TLC-bioautographic method; assay type: functional; method in brief: as §2
[17] = tested on: Escherichia coli; experiment: Antimicrobial activity against Escherichia coli at 1 umol/disk after 24 hrs by disk diffusion assay; assay type: functional; method in brief: as §1
[18] = tested on: Staphylococcus aureus; experiment: Antimicrobial activity against Staphylococcus aureus at 10 ug/disk after 24 hrs by disk diffusion assay; assay type: functional; method in brief: as §1
[19] = tested on: Escherichia coli; experiment: Antimicrobial activity against Escherichia coli after 24 hrs by microdilution technique; assay type: functional; method in brief: as §3
[20] = tested on: Pseudomonas aeruginosa; experiment: Antimicrobial activity against Pseudomonas aeruginosa at 10 ug/disk after 24 hrs by disk diffusion assay; assay type: functional; method in brief: as §1
[21] = tested on: Micrococcus flavus; experiment: Antimicrobial activity against Micrococcus flavus at 1 umol/disk after 24 hrs by disk diffusion assay; assay type: functional; method in brief: as §1
[22] = tested on: Pseudomonas aeruginosa; experiment: Antimicrobial activity against Pseudomonas aeruginosa after 24 hrs by microdilution technique; assay type: functional; method in brief: as §3
[23] = tested on: Bacillus cereus; experiment: Antimicrobial activity against Bacillus cereus at 10 ug/disk after 24 hrs by disk diffusion assay; assay type: functional; method in brief: as §1
[24] = tested on: Bacillus cereus; experiment: Antimicrobial activity against Bacillus cereus at 1 umol/spot after 18 hrs by TLC-bioautographic method; assay type: functional; method in brief: as §2
[25] = tested on: Enterobacter cloacae; experiment: Antimicrobial activity against Enterobacter cloacae at 10 ug/disk after 24 hrs by disk diffusion assay; assay type: functional; method in brief: as §1
[26] = tested on: Salmonella typhimurium; experiment: Antimicrobial activity against Salmonella Typhimurium at 10 ug/disk after 24 hrs by disk diffusion assay; assay type: functional, organism-based; details: Salmonella enterica subsp. enterica serovar Typhimurium; method in brief: as §1
[27] = tested on: Micrococcus flavus; experiment: Antimicrobial activity against Micrococcus flavus after 24 hrs by microdilution technique; assay type: functional; method in brief: as §3
[28] = tested on: Salmonella typhimurium; experiment: Antimicrobial activity against Salmonella Typhimurium at 1 umol/disk after 24 hrs by disk diffusion assay; assay type: functional, organism-based; details: Salmonella enterica subsp. enterica serovar Typhimurium; method in brief: as §1
[29] = tested on: Staphylococcus aureus; experiment: Antimicrobial activity against Staphylococcus aureus at 1 umol/disk after 24 hrs by disk diffusion assay; assay type: functional; method in brief: as §1
[30] = tested on: Enterobacter cloacae; experiment: Antimicrobial activity against Enterobacter cloacae at 1 umol/spot after 18 hrs by TLC-bioautographic method; assay type: functional; method in brief: as §2
[31] = tested on: Bacillus cereus; experiment: Antimicrobial activity against Bacillus cereus at 1 umol/disk after 24 hrs by disk diffusion assay; assay type: functional; method in brief: as §1
[32] = tested on: Staphylococcus aureus; experiment: Antimicrobial activity against Staphylococcus aureus after 24 hrs by microdilution technique; assay type: functional; method in brief: as §3
[33] = Salmonella enterica subsp. enterica serovar Typhimurium

SMILES | inhibition zone (IZ) [2] | MBC [3] | MIC [3] | MBC [4] | MIC [4] | inhibition zone (IZ) [5] | inhibition zone (IZ) [6] | MBC [7] | MIC [7] | inhibition zone (IZ) [8] | inhibition zone (IZ) [10] | inhibition zone (IZ) [11] | inhibition zone (IZ) [12] | MBC [13] | MIC [13] | inhibition zone (IZ) [14] | inhibition zone (IZ) [15] | inhibition zone (IZ) [16] | inhibition zone (IZ) [17] | MBC [19] | other results
CC(=O)N1N=C(c2ccc(Nc3nc(Nc4ccccc4)nc(Nc4ccccc4)n3)cc2)CC1c1cccs1 (stereo not given) | inactive | 376 µM (≈ 206 µg/mL) | 188 µM (≈ 103 µg/mL) | 732 µM (≈ 400 µg/mL) | 732 µM (≈ 400 µg/mL) | 0.08 millimeter | inactive | 732 µM (≈ 400 µg/mL) | 376 µM (≈ 206 µg/mL) | inactive | inactive | inactive | inactive | 732 µM (≈ 400 µg/mL) | 732 µM (≈ 400 µg/mL) | inactive | inactive | inactive | inactive | 376 µM (≈ 206 µg/mL) | inhibition zone (IZ) [1]: inactive; inhibition zone (IZ) [9, 33]: inactive; inhibition zone (IZ) [18]: inactive; MIC [19]: 188 µM (≈ 103 µg/mL); inhibition zone (IZ) [20]: inactive; inhibition zone (IZ) [21]: inactive; MBC [22]: 732 µM (≈ 400 µg/mL); MIC [22]: 376 µM (≈ 206 µg/mL); inhibition zone (IZ) [23]: inactive; inhibition zone (IZ) [24]: 0.08 millimeter; inhibition zone (IZ) [25]: inactive; inhibition zone (IZ) [26]: inactive; MBC [27]: 376 µM (≈ 206 µg/mL); MIC [27]: 188 µM (≈ 103 µg/mL); inhibition zone (IZ) [28]: inactive; inhibition zone (IZ) [29]: inactive; inhibition zone (IZ) [30]: 0.1 millimeter; inhibition zone (IZ) [31]: inactive; MBC [32]: 732 µM (≈ 400 µg/mL); MIC [32]: 376 µM (≈ 206 µg/mL)
COc1ccccc1C1CC(c2ccc(Nc3nc(Nc4ccccc4)nc(Nc4ccccc4)n3)cc2)=NN1C(C)=O (stereo not given) | inactive | 350 µM (≈ 200 µg/mL) | 175 µM (≈ 99.9 µg/mL) | 700 µM (≈ 399 µg/mL) | 700 µM (≈ 399 µg/mL) | 0.08 millimeter | inactive | 700 µM (≈ 399 µg/mL) | 350 µM (≈ 200 µg/mL) | inactive | inactive | inactive | inactive | 350 µM (≈ 200 µg/mL) | 175 µM (≈ 99.9 µg/mL) | inactive | inactive | inactive | inactive | 700 µM (≈ 399 µg/mL) | inhibition zone (IZ) [1]: inactive; inhibition zone (IZ) [9, 33]: inactive; inhibition zone (IZ) [18]: inactive; MIC [19]: 350 µM (≈ 200 µg/mL); inhibition zone (IZ) [20]: inactive; inhibition zone (IZ) [21]: inactive; MBC [22]: 700 µM (≈ 399 µg/mL); MIC [22]: 350 µM (≈ 200 µg/mL); inhibition zone (IZ) [23]: inactive; inhibition zone (IZ) [24]: inactive; inhibition zone (IZ) [25]: inactive; inhibition zone (IZ) [26]: inactive; MBC [27]: 350 µM (≈ 200 µg/mL); MIC [27]: 175 µM (≈ 99.9 µg/mL); inhibition zone (IZ) [28]: inactive; inhibition zone (IZ) [29]: inactive; inhibition zone (IZ) [30]: 0.08 millimeter; inhibition zone (IZ) [31]: inactive; MBC [32]: 700 µM (≈ 399 µg/mL); MIC [32]: 350 µM (≈ 200 µg/mL)
Nc1nc(-c2ccc(Cl)cc2)cc(-c2ccc(Nc3nc(Nc4ccccc4)nc(Nc4ccccc4)n3)cc2)n1 | 0.08 millimeter | 179 µM (≈ 99.9 µg/mL) | 89.5 µM (≈ 49.9 µg/mL) | 716 µM (≈ 400 µg/mL) | 358 µM (≈ 200 µg/mL) | 0.08 millimeter | inactive | 358 µM (≈ 200 µg/mL) | 179 µM (≈ 99.9 µg/mL) | inactive | inactive | 0.07 millimeter | inactive | 179 µM (≈ 99.9 µg/mL) | 89.5 µM (≈ 49.9 µg/mL) | 0.04 millimeter | inactive | inactive | inactive | 179 µM (≈ 99.9 µg/mL) | zone of inhibition at 10 µg/disc ([1]; read-out: IZ): 9 mm; inhibition zone (IZ) [9]: 0.07 millimeter; zone of inhibition at 10 µg/disc ([18]; read-out: IZ): 7 mm; MIC [19]: 89.5 µM (≈ 49.9 µg/mL); inhibition zone (IZ) [20]: inactive; inhibition zone (IZ) [21]: 0.05 millimeter; MBC [22]: 358 µM (≈ 200 µg/mL); MIC [22]: 179 µM (≈ 99.9 µg/mL); inhibition zone (IZ) [23]: inactive; inhibition zone (IZ) [24]: 0.09 millimeter; inhibition zone (IZ) [25]: inactive; inhibition zone (IZ) [26]: inactive; MBC [27]: 358 µM (≈ 200 µg/mL); MIC [27]: 179 µM (≈ 99.9 µg/mL); inhibition zone (IZ) [28]: inactive; inhibition zone (IZ) [29]: 0.04; inhibition zone (IZ) [30]: inactive; inhibition zone (IZ) [31]: inactive; MBC [32]: 358 µM (≈ 200 µg/mL); MIC [32]: 179 µM (≈ 99.9 µg/mL)

Source: ChEMBL document CHEMBL1154716, “Synthesis of some new S-triazine based chalcones and their derivatives as potent antimicrobial agents” (2010)
